Where “and” joins values, the source holds several entries; their conditions need not be identical. Equal entries are not always repeated.
What was measured:
[1] = tested on: HEK-293T; experiment: Multiplex assay against HEK293T; assay type: toxicity, cell-based; conditions: human
In short: (§1)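 Compound was added to live cells that had been stained at seeding with Hoechst33342, BioTracker Green Microtubule Cytoskeleton Dye, MitoTracker Red and Annexin V Alexa Fluor 680, and imaging followed on a CQ1 microscope at 37°C and 5% CO2. CellPathfinder machine-learning gating divided cells into Hoechst high-intensity objects or normal cells, normal cells into healthy, pyknosed or fragmented nuclei, and pyknosed cells into mitotic or apoptotic. Tubulin, mitochondrial-mass and membrane-permeability phenotypes are per cents of healthy-nucleus cells.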

[2] = tested on: U2OS; experiment: Multiplex assay against U2OS; assay type: toxicity, cell-based; conditions: human; in short: as §1
[3] = 24 h, 1 µM, compound concentration 1 uM
[4] = 24 h, 10 µM, compound concentration 10 uM
[5] = 48 h, 1 µM, compound concentration 1 uM
[6] = 48 h, 10 µM, compound concentration 10 uM
[7] = 12 h, 1 µM, compound concentration 1 uM
[8] = 12 h, 10 µM, compound concentration 10 uM

Cc1ccc(F)cc1C(=O)Nc1ccc(C(=O)N2Cc3cccn3Cc3ccccc32)c(Cl)c1 [LIXIVAPTAN]
Population Tubulin-Different-Phenotype (%) [1, 3]: 24% and 22%
Total Cell Count [1, 3]: 595 and 423
Population Apoptotic (%) [1, 4]: 37% and 58%
Population Fragmented Nuclei (%) [1, 4]: 5% and 8%
Population Healthy Nuclei (%) [1, 4]: 69% and 72%
Population Hoechst High Intensity Objects (%) [1, 4]: 7% and 6%
Population Membrane Permeable-Phenotype (%) [1, 4]: 0%
Population Mitochondria Different-Phenotype (%) [1, 4]: 74% and 78%
Population Mitotic Cells (%) [1, 4]: 62% and 41%
Population Normal (%) [1, 4]: 92% and 93%
Population Pyknosed Nuclei (%) [1, 4]: 24% and 19%
Population Tubulin-Different-Phenotype (%) [1, 4]: 71% and 69%
Total Cell Count [1, 4]: 392 and 401
Population Apoptotic (%) [1, 5]: 22% and 17%
Population Fragmented Nuclei (%) [1, 5]: 12%
Population Healthy Nuclei (%) [1, 5]: 80%
Population Hoechst High Intensity Objects (%) [1, 5]: 2% and 4%
Population Membrane Permeable-Phenotype (%) [1, 5]: 0%
Population Mitochondria Different-Phenotype (%) [1, 5]: 19% and 24%
Population Mitotic Cells (%) [1, 5]: 77% and 82%
Population Normal (%) [1, 5]: 97% and 95%
Population Pyknosed Nuclei (%) [1, 5]: 6% and 7%
Population Tubulin-Different-Phenotype (%) [1, 5]: 17% and 21%
Total Cell Count [1, 5]: 995 and 643
Population Apoptotic (%) [1, 6]: 43% and 46%
Population Fragmented Nuclei (%) [1, 6]: 9% and 11%
Population Healthy Nuclei (%) [1, 6]: 74%
Population Hoechst High Intensity Objects (%) [1, 6]: 7% and 8%
Population Membrane Permeable-Phenotype (%) [1, 6]: 0%
Population Mitochondria Different-Phenotype (%) [1, 6]: 72% and 71%
Population Mitotic Cells (%) [1, 6]: 56% and 53%
Population Normal (%) [1, 6]: 92% and 91%
Population Pyknosed Nuclei (%) [1, 6]: 16% and 14%
Population Tubulin-Different-Phenotype (%) [1, 6]: 69% and 59%
Total Cell Count [1, 6]: 489 and 437
Population Apoptotic (%) [2, 7]: 69% and 84%
Population Healthy Nuclei (%) [2, 7]: 55% and 82%
Population Hoechst High Intensity Objects (%) [2, 7]: 3%
Population Membrane Permeable-Phenotype (%) [2, 7]: 9% and 14%
Population Mitochondria Different-Phenotype (%) [2, 7]: 9% and 10%
Population Mitotic Cells (%) [2, 7]: 30% and 15%
Population Normal (%) [2, 7]: 96%
Population Pyknosed Nuclei (%) [2, 7]: 11% and 8%
Population Tubulin-Different-Phenotype (%) [2, 7]: 7% and 11%
Total Cell Count [2, 7]: 230 and 150
Population Apoptotic (%) [2, 8]: 59% and 47%
Population Fragmented Nuclei (%) [2, 8]: 34% and 13%
Population Healthy Nuclei (%) [2, 8]: 49% and 69%
Population Hoechst High Intensity Objects (%) [2, 8]: 5%
Population Membrane Permeable-Phenotype (%) [2, 8]: 79% and 63%
Population Mitochondria Different-Phenotype (%) [2, 8]: 42% and 55%
Population Mitotic Cells (%) [2, 8]: 40% and 52%
Population Normal (%) [2, 8]: 94%
Population Pyknosed Nuclei (%) [2, 8]: 16%
Population Tubulin-Different-Phenotype (%) [2, 8]: 85% and 77%
Total Cell Count [2, 8]: 203 and 119
Population Apoptotic (%) [2, 3]: 86% and 57%
Population Fragmented Nuclei (%) [2, 3]: 26% and 14%
Population Healthy Nuclei (%) [2, 3]: 64% and 81%
Population Hoechst High Intensity Objects (%) [2, 3]: 1% and 4%
Population Membrane Permeable-Phenotype (%) [2, 3]: 9% and 11%
Population Mitochondria Different-Phenotype (%) [2, 3]: 9% and 13%
Population Normal (%) [2, 3]: 98% and 95%
Population Pyknosed Nuclei (%) [2, 3]: 8% and 4%
Population Tubulin-Different-Phenotype (%) [2, 3]: 4% and 7%
Total Cell Count [2, 3]: 257 and 171
Population Apoptotic (%) [2, 4]: 59% and 66%
Population Fragmented Nuclei (%) [2, 4]: 30% and 14%
Population Healthy Nuclei (%) [2, 4]: 50% and 67%
Population Hoechst High Intensity Objects (%) [2, 4]: 4%
Population Membrane Permeable-Phenotype (%) [2, 4]: 65% and 54%
Population Mitochondria Different-Phenotype (%) [2, 4]: 63% and 67%
Population Mitotic Cells (%) [2, 4]: 40% and 33%
Population Normal (%) [2, 4]: 95%
Population Pyknosed Nuclei (%) [2, 4]: 18%
Population Tubulin-Different-Phenotype (%) [2, 4]: 75% and 66%
Total Cell Count [2, 4]: 207 and 119
Population Apoptotic (%) [2, 5]: 87% and 95%
Population Fragmented Nuclei (%) [2, 5]: 24% and 10%
Population Healthy Nuclei (%) [2, 5]: 64% and 79%
Population Hoechst High Intensity Objects (%) [2, 5]: 1% and 3%
Population Membrane Permeable-Phenotype (%) [2, 5]: 9% and 13%
Population Mitochondria Different-Phenotype (%) [2, 5]: 6% and 11%
Population Mitotic Cells (%) [2, 5]: 12% and 5%
Population Normal (%) [2, 5]: 98% and 96%
Population Pyknosed Nuclei (%) [2, 5]: 11% and 10%
Population Tubulin-Different-Phenotype (%) [2, 5]: 5%
Total Cell Count [2, 5]: 378 and 206
Population Apoptotic (%) [2, 6]: 75% and 92%
Population Fragmented Nuclei (%) [2, 6]: 32% and 18%
Population Healthy Nuclei (%) [2, 6]: 37% and 58%
Population Hoechst High Intensity Objects (%) [2, 6]: 5% and 12%
Population Membrane Permeable-Phenotype (%) [2, 6]: 49% and 60%
Population Mitochondria Different-Phenotype (%) [2, 6]: 40% and 52%
Population Normal (%) [2, 6]: 94% and 87%
Population Pyknosed Nuclei (%) [2, 6]: 29% and 23%
Population Tubulin-Different-Phenotype (%) [2, 6]: 44% and 57%
Total Cell Count [2, 6]: 232 and 137
